Measured values as given in ChEMBL document CHEMBL3407335, “SAR-guided development and characterization of a potent antitumor compound toward B-cell neoplasms with no detectable cytotoxicity toward healthy cells” (J Med Chem, 2015).

Experiments:
[1] = Cytotoxicity against human MEC1 cells after 48 hrs by CellTitre-Blue assay; type: functional, cell-based; details: MEC1, 48 h
How it was run: (§1)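 Screening used phenol red-free RPMI 1640 + L-glutamine with 10% FBS and 1% PenStrep. Exposure was 48 h in triplicate, with CellTiter-Blue read-out. IC50 came from at least two independent experiments, each in triplicate.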

[2] = Cytotoxicity against human OCI-LY7 cells after 48 hrs by CellTitre-Blue assay; type: functional, cell-based; details: OCI-Ly7, 48 h
How it was run: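 OCI-LY7 assays were run in IMDM + GlutaMAX with 25 mM HEPES, phenol red, 20% FBS and 1% PenStrep. […] Viability was read by CellTiter-Blue. IC50 came from at least two independent experiments, each with three replicates.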

[3] = Cytotoxicity against mouse M210B4 cells after 48 hrs by CellTitre-Blue assay; type: cell-based; details: M210B4, 48 h
How it was run: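 Murine bone marrow fibroblasts served as the non-malignant counter-screen. Compound was tested at six levels (0.1, 1, 5, 10, 50, 100 μM) for 48 h. Viability was read by CellTiter-Blue. IC50 came from at least two independent experiments with three replicates each.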

[4] = Cytotoxicity against human U2940 cells after 48 hrs by CellTitre-Blue assay; type: functional, cell-based; details: U-2940, 48 h; how it was run: as §1
[5] = Cytotoxicity against human SU-DHL6 cells after 48 hrs by CellTitre-Blue assay; type: functional, cell-based; details: SU-DHL-6, 48 h
How it was run: (§2)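 Cell lines in phenol red-free RPMI 1640 with L-glutamine, 10% FBS and 1% penicillin/streptomycin. Cells exposed in triplicate to increasing compound concentrations for 48 h at 37 °C. CellTiter-Blue read-out, normalized to vehicle-only cells. IC50 from two independent experiments.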

CCRF-CEM [6] = assay: Cytotoxicity against human CCRF-CEM cells assessed as reduction in cell viability at <1 uM after 48 hrs by CellTitre-Blue assay; type: functional
How it was run: (§3)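 Cell lines were maintained in RPMI 1640 + GlutaMAX with 10% FBS and 1% penicillin/streptomycin at 37 °C under 5% CO2. For the assay, cells went into phenol red-free RPMI 1640 + L-glutamine with 10% FBS and 1% PenStrep. They were incubated in triplicate with increasing compound concentrations for 48 h. Viability was read by CellTiter-Blue, normalized to vehicle-only cells, and reported as mean plus SD.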

PBMC [7] = assay: Cytotoxicity against healthy human PBMC after 48 hrs by CellTitre-Blue assay; type: cell-based
How it was run: (§4)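 Cryopreserved PBMC (CLL patients N = 15; healthy donors N = 4) thawed and cultured overnight in phenol red-free RPMI 1640 with L-glutamine and 20% FBS. Suspension culture at 300 000 cells per well with increasing compound concentrations for 48 h, in triplicate. CellTiter-Blue viability normalized to vehicle; IC50 fitted from the mean values of all samples.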

[8] = Cytotoxicity against human HL60 cells after 48 hrs by CellTitre-Blue assay; type: functional, cell-based; details: HL-60, 48 h; how it was run: as §2
Jurkat [9] = assay: Cytotoxicity against human Jurkat cells assessed as reduction in cell viability at <1 uM after 48 hrs by CellTitre-Blue assay; type: functional; how it was run: as §3
PBMC [10] = assay: Cytotoxicity against patient PBMC after 48 hrs by CellTitre-Blue assay in presenc of mouse M210B4 cells; type: cell-based; details: Homo sapiens
How it was run: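 M2-10B4 mouse fibroblasts were seeded and left overnight to form a confluent layer. Medium was then replaced by 3 million PBMC from CLL patients (N = 9), which had been thawed and held overnight, in RPMI with 20% FBS. Cocultures were exposed to increasing compound concentrations for 48 h, in triplicate. CellTiter-Blue viability normalized to vehicle; IC50 from mean values of all samples.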

K562 [11] = assay: Cytotoxicity against human K562 cells assessed as reduction in cell viability at <1 uM after 48 hrs by CellTitre-Blue assay; type: functional; how it was run: as §3
[12] = Cytotoxicity against human HL60 cells assessed as reduction in cell viability at <1 uM after 48 hrs by CellTitre-Blue assay; type: functional, HL-60; how it was run: as §3
[13] = Cytotoxicity against human SUDHL9 cells after 48 hrs by CellTitre-Blue assay; type: functional, cell-based; details: SUDHL9, 48 h; how it was run: as §2
Jurkat [14] = assay: Cytotoxicity against human Jurkat cells after 48 hrs by CellTitre-Blue assay; type: functional, cell-based; how it was run: as §2
PBMC [15] = assay: Cytotoxicity against patient PBMC after 48 hrs by CellTitre-Blue assay; type: cell-based; details: Homo sapiens; how it was run: as §4
CCRF-CEM [16] = assay: Cytotoxicity against human CCRF-CEM cells after 48 hrs by CellTitre-Blue assay; type: functional, cell-based; how it was run: as §2
Jurkat [17] = assay: Cytotoxicity against human Jurkat cells after 24 hrs by MTT assay; type: functional, cell-based
K562 [18] = assay: Cytotoxicity against human K562 cells after 24 hrs by MTT assay; type: functional, cell-based; details: K562, 24 h

Compound	IC50 [1] [nM]	IC50 [2] [nM]	IC50 [3] [nM]	IC50 [4] [nM]	other results
CCOc1ccc(C(=O)/C=C/c2cc3ccccc3[nH]2)cc1	> 100000	25000	–	–	–
CCOc1ccccc1C(=O)/C=C/c1ccc2cc(OC)ccc2c1	7200	1000	> 100000	25000	–
CCOc1ccccc1C(=O)/C=C/c1csc2ccccc12	170	100	8200	860	–
CCOc1ccccc1C(=O)/C=C/c1c2ccccc2cc2ccccc12	> 100000	> 100000	–	> 100000	–
CCOc1ccccc1C(=O)/C=C/c1cc2ccccc2[nH]1	22	52	19000	2900	IC50 [5]: 56 nM; Activity (CCRF-CEM [6]): <30%; IC50 (PBMC [7]): 14000 nM; IC50 [8]: 16 nM; Activity (Jurkat [9]): <30%; IC50 (PBMC [10]): 680 nM; Activity (K562 [11]): 60%; Activity [12]: <30%; IC50 [13]: 31 nM; IC50 (Jurkat [14]): 38 nM; IC50 (PBMC [15]): 1200 nM; IC50 (CCRF-CEM [16]): 32 nM
CC(C)Oc1ccccc1C(=O)/C=C/c1ccc2ccccc2c1	1200	150	> 100000	11000	–
CCOc1cccc(C(=O)/C=C/c2ccc3ccccc3c2)c1	2900	1800	–	16000	–
CCOc1ccccc1C(=O)/C=C/c1ccc2sccc2c1	340	340	21000	9100	–
CCOc1ccccc1C(=O)/C=C/c1cc2ccccc2c2ccccc12	1600	680	> 100000	40000	–
CCOc1cccc(C(=O)/C=C/c2cc3ccccc3[nH]2)c1	3300	4800	–	–	–
Cc1ccccc1C(=O)/C=C/c1ccc2ccccc2c1	6400	4900	72000	10000	–
C=Cc1cccc(/C=C/C(=O)c2ccccc2OCC)c1	200	500	> 100000	2500	–
CCOc1ccccc1C(=O)/C=C/c1ccc2ccccc2c1	60	60	7800	2400	IC50 (Jurkat [17]): 21000 nM; IC50 (K562 [18]): 40000 nM
CCCCOc1ccccc1C(=O)/C=C/c1ccc2ccccc2c1	700	120	> 100000	5300	–
COc1ccccc1C(=O)/C=C/c1ccc2ccccc2c1	430	460	42000	4100	–
Nc1nc(F)nc2c1ncn2[C@@H]1O[C@H](CO)[C@@H](O)[C@@H]1O [FLUDARABINE]	–	–	–	–	IC50 (PBMC [7]): 14000 nM; IC50 (PBMC [10]): 10000 nM; IC50 (PBMC [15]): 1900 nM
CCOc1ccccc1C(=O)/C=C/c1cccc2ccccc12	1900	1500	17000	7400	–
CCCOc1ccccc1C(=O)/C=C/c1ccc2ccccc2c1	130	100	> 100000	5300	–
CCOc1ccccc1C(=O)/C=C/c1ccc2c(c1)OCO2	1100	130	> 100000	9500	–
CCOc1ccc(C(=O)/C=C/c2csc3ccccc23)cc1	7500	4800	–	15000	–
CCOc1cccc(C(=O)/C=C/c2csc3ccccc23)c1	2200	1700	–	7600	–
